Calls of active or inactive are those of the source. No cut-off for these calls is given here.
What was measured:
HEK293 = experiment: Selectivity ratio of Ki for human A1 receptor expressed in HEK293 cell membranes to Ki for human A2A receptor expressed in HEK293 cell membranes; assay type: cell-based
Adenosine receptor A1 = biological target: T1, Adenosine receptor A1 (Homo sapiens, UniProt P30542); experiment: Displacement of [3H]DPCPX from human A1 receptor expressed in HEK293 cell membranes after 60 mins by scintillation counting
T1 sequence (P30542 whole entry): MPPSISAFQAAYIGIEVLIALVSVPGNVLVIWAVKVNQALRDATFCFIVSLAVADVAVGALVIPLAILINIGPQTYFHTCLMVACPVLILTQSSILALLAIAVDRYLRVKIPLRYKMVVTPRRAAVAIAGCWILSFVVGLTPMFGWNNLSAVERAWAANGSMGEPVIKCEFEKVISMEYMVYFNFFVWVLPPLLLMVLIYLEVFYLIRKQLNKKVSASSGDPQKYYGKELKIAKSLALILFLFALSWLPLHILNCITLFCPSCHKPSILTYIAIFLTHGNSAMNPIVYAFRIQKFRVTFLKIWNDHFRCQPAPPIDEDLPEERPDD

Adenosine receptor A2a = Adenosine receptor A2a (Homo sapiens, UniProt P29274); experiment: Displacement of [3H]ZM241385 from human A2A receptor expressed in HEK293 cell membranes after 60 mins by scintillation counting
Chain of Adenosine receptor A2a (P29274 whole entry): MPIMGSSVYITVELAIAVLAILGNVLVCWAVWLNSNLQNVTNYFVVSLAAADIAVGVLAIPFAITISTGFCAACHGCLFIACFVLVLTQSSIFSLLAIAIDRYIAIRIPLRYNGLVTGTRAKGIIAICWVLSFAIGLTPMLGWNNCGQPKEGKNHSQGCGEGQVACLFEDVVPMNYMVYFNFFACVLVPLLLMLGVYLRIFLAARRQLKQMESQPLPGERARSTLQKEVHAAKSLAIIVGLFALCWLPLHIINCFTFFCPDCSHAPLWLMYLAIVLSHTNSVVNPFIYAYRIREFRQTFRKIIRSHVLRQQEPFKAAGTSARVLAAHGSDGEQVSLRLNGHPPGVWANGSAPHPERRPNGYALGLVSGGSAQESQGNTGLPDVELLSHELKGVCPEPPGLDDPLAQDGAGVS

Mus musculus [1] = experiment: Inhibition of haloperidol-induced catalepsy in Swiss albino mouse at 10 mg/kg, ip administered 30 mins prior haloperidol challenge measured after 120 mins; assay type: functional, organism-based; set-up: dose 10 mg/kg
Method in brief: (§1)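 Adult male Swiss albino mice (4–6 weeks, 20–30 g), four per group. Compound given ip at 5–20 mg/kg, with 1% acacia in saline as vehicle control. […] Catalepsy scored over time up to 120 min. Mean ± SEM, n = 4, one-way ANOVA and Kruskal–Wallis test.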

Mus musculus [2] = experiment: Inhibition of haloperidol-induced catalepsy in Swiss albino mouse at 5 to 20 mg/kg, ip administered 30 mins prior haloperidol challenge measured after 120 mins; assay type: functional, organism-based; method in brief: as §1

Row | Compound | Ki (Adenosine receptor A1) | Ki (Adenosine receptor A2a) | Ratio Ki (HEK293) | inhibition (Mus musculus [1]) | inhibition (Mus musculus [2])
1 | CCCCn1c(/N=C/c2ccc(Cl)cc2)c(C#N)sc1=S | – | – | 2570 | – | –
2 | CCCCn1c(/N=C/c2ccc(Br)cc2)c(C#N)sc1=S | – | – | 0.013 | – | –
3 | N#Cc1sc(=S)n(-c2ccccc2)c1/N=C/c1ccc(Cl)cc1 | – | – | 2950 | – | –
4 | N#Cc1sc(=S)n(-c2ccccc2)c1/N=C/c1ccc(Br)cc1 | – | – | – | Active | Active
5 | CCCn1c(/N=C/c2ccc(F)cc2)c(C#N)sc1=S | – | – | 3390 | – | –
6 | CCCn1c(/N=C/c2ccc(Cl)cc2)c(C#N)sc1=S | – | – | 0.042 | – | –
7 | Nc1nc2c(cnn2CCc2ccccc2)c2nc(-c3ccco3)nn12 | – | – | – | Active | Active
8 | N#Cc1sc(=S)n(-c2ccccc2)c1/N=C/c1ccc(F)cc1 | 0.00063 nM | 0.0047 nM | 0.13 | – | –

Now from value to compound, other results behind:

Row | Ki (Adenosine receptor A1) | Ki (Adenosine receptor A2a) | Compound | Ratio Ki (HEK293) | inhibition (Mus musculus [1]) | inhibition (Mus musculus [2])
9 | 889 nM | 2.64 nM | N#Cc1sc(=S)n(CCc2ccccc2)c1/N=C/c1ccc(F)cc1 | 337 | – | –
10 | 607 nM | 1.8 nM | CCCn1c(/N=C/c2ccc(Br)cc2)c(C#N)sc1=S | 337 | – | –
11 | 19.8 nM | 1.44 nM | CCn1c(/N=C/c2ccc(Cl)cc2)c(C#N)sc1=S | 13.8 | – | –
12 | 0.00059 nM | – | CCn1c(/N=C/c2ccc(F)cc2)c(C#N)sc1=S | 5.3e-05 | – | –
13 | 0.00074 nM | – | CCn1c(/N=C/c2ccc(Br)cc2)c(C#N)sc1=S | 0.074 | – | –
14 | 0.25 nM | 0.067 nM | N#Cc1sc(=S)n(CCc2ccccc2)c1/N=C/c1ccc(Br)cc1 | 3.73 | – | –
15 | 16.7 nM | 0.027 nM | CCCCn1c(/N=C/c2ccc(F)cc2)c(C#N)sc1=S | 619 | – | –
